Measured values as given in ChEMBL document CHEMBL1212762, “In vivo activity of ceftobiprole in murine skin infections due to Staphylococcus aureus and Pseudomonas aeruginosa” (Antimicrob Agents Chemother, 2010).

What was measured:
Pseudomonas aeruginosa = assay: Antimicrobial activity against Pseudomonas aeruginosa OC 4354 infected in immunocompromized SKH1 mouse assessed as lesion volume at 100 mg/kg/day, sc measured after 48 hrs postinfection (reference value: 2195 mm3); type: functional; details: route subcutaneous
[1] = Tmax in Staphylococcus aureus infected […] SKH1 mouse skin at 50 mg/kg, sc; type: ADME, organism-based, Zone of skin; parameters: dose 50 mg/kg, route subcutaneous
Zone of skin [2] = assay: fAUC (0-infinity) in immunocompromized SKH1 mouse skin at 50 mg/kg, sc; type: ADME, organism-based; parameters: dose 50 mg/kg, route subcutaneous; details: in vivo
Summary of the method: (§1)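 Female SKH1 hairless mice, immunocompetent or cyclophosphamide-neutropenic, infected s.c. with MRSA OC 8525 or P. aeruginosa OC 4354 on the Cytodex beads (left flank), sterile beads on the right. Single dose 24 h later: s.c. at the nape, or linezolid 50 mg/kg oral. Plasma and skin (DMSO homogenate) sampled over time, HPLC with diode array.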

[3] = Half life in immunocompetent SKH1 mouse skin at 50 mg/kg, sc; type: ADME, organism-based, Zone of skin; parameters: dose 50 mg/kg, route subcutaneous; summary of the method: as §1
Zone of skin [4] = assay: fAUC (0-infinity) in Staphylococcus aureus infected immunocompetent SKH1 mouse skin at 50 mg/kg, sc; type: ADME, organism-based; parameters: dose 50 mg/kg, route subcutaneous; details: in vivo; summary of the method: as §1
Staphylococcus aureus = assay: Antimicrobial activity against methicillin-susceptible Staphylococcus aureus Smith OC 4172 infected in SKH1 mouse assessed as log change in bacterial colony forming unit per gram of skin tissue at 25 mg/kg/day, sc (reference value: 1.6 deltalog CFU); type: functional; details: route subcutaneous
Summary of the method: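 Female hairless immunocompetent SKH1 mice were anaesthetised and injected s.c. with 0.2 ml Cytodex bead inoculum (0.1% vol/vol beads in BHI; 6.7–7.0 log10 CFU/mouse): MSSA OC 4172 in the left flank, MRSA OC 8525 in the right. Drug was given at 1, 3, 25 and 27 h post-infection. At 48 h, flank lesions were excised, weighed and homogenised in saline, then plated on TSA (18 h, 37°C). The value is Δlog CFU/g versus the inoculum, from 5 mice/dose, run twice and pooled.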

In the case of `Nc1nc(/C(=N/O)C(=O)N[C@@H]2C(=O)N3C(C(=O)O)=C(/C=C4\CCN([C@@H]5CCNC5)C4=O)CS[C@H]23)ns1` [CEFTOBIPROLE], the Activity (Pseudomonas aeruginosa) is reported as 373 mm3, the Tmax [1] is reported as 15 min and the fAUC (Zone of skin [2]) is reported as 690 µg·min/mL. It also gave a half-life [3] of 19 min, a fAUC (Zone of skin [4]) of 652 µg·min/mL and a deltalog10CFU (Staphylococcus aureus) of 1.5.
